Test results as given in ChEMBL document CHEMBL4411292, “Boronate, trifluoroborate, sulfone, sulfinate and sulfonate congeners of oseltamivir carboxylic acid: Synthesis and anti-influenza activity” (Eur J Med Chem, 2019).
Activity calls are given as the source filed them. The calls are words filed in the database; no cut-off is given here.

Columns and labels:
Influenza A virus = assay: Antiviral activity against Influenza A virus (A/WSN/1933(H1N1)) infected in MDCK cells assessed as reduction in virus-induced cytopathic effect after 48 hrs by CellTiter 96 aqueous non-radioactive cell proliferation assay; assay type: functional, organism-based
Method in brief: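 MDCK cells (DMEM with 10% FBS, 37 °C, 5% CO2) were seeded at 1 × 10^5 cells/mL and infected with 100 TCID50 of A/WSN/33 premixed with inhibitor at varied concentrations. Incubation was 48 h at 37 °C, 5.0% CO2. Viability was read with CellTiter 96 AQueous reagent (15 min, A490). EC50 was fitted from % CPE vs concentration, as mean ± SD of three experiments.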

[1] = Cytotoxicity against MDCK cells assessed as reduction in cell viability after 48 hrs by CellTiter 96 aqueous non-radioactive cell proliferation assay; assay type: cell-based, Canis lupus familiaris; settings: dog
Method in brief: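 Uninfected MDCK cells at 1 × 10^5 cells/mL were exposed to inhibitor at varied concentrations for 48 h at 37 °C, 5.0% CO2. Viability was read with CellTiter 96 AQueous reagent (15 min, absorbance at 490 nm). CC50 was derived by curve fitting as for EC50.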

[2] = biological target: Neuraminidase (Influenza A virus (A/Puerto Rico/8/1934(H1N1))) (UniProt P03468); assay: Irreversible inhibition of influenza A virus (A/WSN/1933(H1N1)) neuraminidase using MUNANA as fluorogenic substrate preincubated up to 48 hrs followed by substrate addition and measured after 15 mins by fluorometric assay
Sequence of Neuraminidase (Influenza A virus (A/Puerto Rico/8/1934(H1N1))) (P03468 whole entry): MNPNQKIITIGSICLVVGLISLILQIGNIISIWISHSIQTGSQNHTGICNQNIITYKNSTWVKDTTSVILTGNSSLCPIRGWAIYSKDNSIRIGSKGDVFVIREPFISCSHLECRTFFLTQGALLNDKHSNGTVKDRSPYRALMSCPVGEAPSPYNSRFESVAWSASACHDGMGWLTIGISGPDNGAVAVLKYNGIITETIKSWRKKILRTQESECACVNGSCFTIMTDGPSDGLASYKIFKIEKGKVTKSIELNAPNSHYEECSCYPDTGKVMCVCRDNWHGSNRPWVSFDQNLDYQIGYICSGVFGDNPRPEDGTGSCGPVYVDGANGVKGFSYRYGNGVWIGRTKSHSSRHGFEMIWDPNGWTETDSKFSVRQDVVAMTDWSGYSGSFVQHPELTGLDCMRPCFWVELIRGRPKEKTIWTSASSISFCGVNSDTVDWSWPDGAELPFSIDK

## CCC(CC)O[C@@H]1C=C(C(=O)O)C[C@H](N)[C@H]1NC(C)=O [OSELTAMIVIR CARBOXYLATE]
Influenza A virus
  EC50: 28 nM

## CCCCOS(=O)(=O)C1=C[C@@H](OC(CC)CC)[C@H](NC(C)=O)[C@@H](N)C1
Influenza A virus
  EC50: 190 nM

## CCC(CC)O[C@@H]1C=C(S(=O)(=O)OCCCc2ccccc2)C[C@H](N)[C@H]1NC(C)=O
Influenza A virus
  EC50: 280 nM

## CCC(CC)O[C@@H]1C=C([S+]([O-])O)C[C@H](N)[C@H]1NC(C)=O (stereo not given in full)
Influenza A virus
  EC50: 48 nM
[1]
  CC50 at 48 h: > 100000 nM

## CCC(CC)O[C@@H]1C=C(S(=O)(=O)O)C[C@H](NC(=N)N)[C@H]1NC(C)=O
Influenza A virus
  EC50: 2.2 nM
[1]
  CC50 at 48 h: > 100000 nM

## CCC(CC)O[C@@H]1C=C(B(O)O)C[C@H](NC(=N)N)[C@H]1NC(C)=O
[2]
  inhibition: inactive
Influenza A virus
  EC50: 580 nM

## CCC(CC)O[C@@H]1C=C(S(=O)(=O)O)C[C@H](N)[C@H]1NC(C)=O
Influenza A virus
  EC50: 14 nM
[1]
  CC50 at 48 h: > 100000 nM

## CCCCOS(=O)(=O)C1=C[C@@H](OC(CC)CC)[C@H](NC(C)=O)[C@@H](NC(=N)N)C1
Influenza A virus
  EC50: 31 nM
[1]
  CC50 at 48 h: > 100000 nM

## CCC(CC)O[C@@H]1C=C(C(=O)O)C[C@H](NC(=N)N)[C@H]1NC(C)=O
Influenza A virus
  EC50: 14 nM

## CCC(CC)O[C@@H]1C=C([B-](F)(F)F)C[C@H](NC(=N)N)[C@H]1NC(C)=O
[2]
  inhibition: inactive
Influenza A virus
  EC50: 270 nM

## CCC(CC)O[C@@H]1C=C(S(=O)(=O)OCCCc2ccccc2)C[C@H](NC(=N)N)[C@H]1NC(C)=O
Influenza A virus
  EC50: 24 nM
[1]
  CC50 at 48 h: > 100000 nM

## CCC(CC)O[C@@H]1C=C(S(=O)(=O)CCc2ccncc2)C[C@H](NC(=N)N)[C@H]1NC(C)=O
Influenza A virus
  EC50: 100 nM
[1]
  CC50 at 48 h: > 100000 nM

## CCC(CC)O[C@@H]1C=C(B(O)O)C[C@H](N)[C@H]1NC(C)=O
[2]
  inhibition: inactive
Influenza A virus
  EC50: 1700 nM

## CCC(CC)O[C@@H]1C=C([B-](F)(F)F)C[C@H](N)[C@H]1NC(C)=O
[2]
  inhibition: inactive
Influenza A virus
  EC50: 860 nM

## CCC(CC)O[C@@H]1C=C([S+]([O-])O)C[C@H](NC(=N)N)[C@H]1NC(C)=O (stereo not given in full)
Influenza A virus
  EC50: 7.8 nM
[1]
  CC50 at 48 h: > 100000 nM

## CCC(CC)O[C@@H]1C=C(S(=O)(=O)CCc2ccncc2)C[C@H](N)[C@H]1NC(C)=O
Influenza A virus
  EC50: 1500 nM

## CCC(CC)O[C@@H]1C=C(S(C)(=O)=O)C[C@H](N)[C@H]1NC(C)=O
Influenza A virus
  EC50: 1200 nM

## CCC(CC)O[C@@H]1C=C(S(C)(=O)=O)C[C@H](NC(=N)N)[C@H]1NC(C)=O
Influenza A virus
  EC50: 46 nM
[1]
  CC50 at 48 h: > 100000 nM
